Test [1] deals with NOD mice. Description: β cell mass in NOD mice after two weeks of treatment. To be noted: 0.25 or 2.5 mg/kg intraperitoneal for 2 weeks. The class given is in vivo. The procedure, abridged: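 Female NOD mice, 6 weeks old, were given test compound or vehicle (5% DMSO, 2% Tween 80, 20% PEG400, saline) intraperitoneally for two weeks. Pancreata were fixed in 4% paraformaldehyde, paraffin-embedded, sectioned and stained for insulin. β cell mass was derived from insulin+ area relative to whole pancreas area. N=4–5 mice per group; mean ±SEM; ANOVA.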

For test [2], the system named is NOD mice. Description: Insulitis score in prediabetic NOD mice after two weeks of treatment. The class given is in vivo. To be noted: 0.25 or 2.5 mg/kg intraperitoneal for 2 weeks. The procedure, abridged: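 Female NOD mice, 6 weeks old, received vehicle (5% DMSO, 2% Tween 80, 20% PEG400, saline) or test compound by intraperitoneal injection for two weeks. Pancreata were fixed in 4% paraformaldehyde, paraffin-embedded and sectioned. Islet infiltration was scored 1–4: none, <50% circumference, >50% circumference, intra-islet. N=4–5 mice per group; mean ±SEM; ANOVA.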

Another test has as its system human islets. The test is described as follows: Polyribosome profiling of human islets treated with proinflammatory cytokines. The class given is cell-based. To be noted: 50 nM with IFN-γ + IL-1β. The procedure, abridged:
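Human islets were pretreated 1 h with vehicle or test compound (50 nM), then exposed 18–24 h to 1000 IU/mL IFN-γ + 50 IU/mL IL-1β. Translation was halted with 50 μg/mL cycloheximide for 10 min, and lysates were made in buffer pH 7.5 with 10 mM MgCl2. Lysates were run on a 50–10% sucrose gradient (40,000 rpm, 2 h, 4°C) and fractionated with A254 monitoring. Fraction RNA was quantified by qRT-PCR relative to input.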

A further test has as its system p-GCN2. The test is described as follows: Immunoblot for p-GCN2 in mouse embryonic fibroblasts. The class given is cell-based. To be noted: 6 h, MEFs. A digest of the protocol:
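MEFs grown in DMEM with 10% FBS were exposed to test compound (1 μM or 100 nM) or DMSO for 6 h. Protein lysates were collected and immunoblotted.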
A general note: In western blotting, separated proteins are transferred to a membrane and probed.

In another test the test system is PD-L1. The class given is cell-based, human. Particulars: 10 μM concurrent with cytokines 18–24 h, GOLM1 siRNA, EndoC-βH1 cells. The procedure, abridged: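 EndoC-βH1 cells (low-glucose DMEM, 2% BSA, nicotinamide, β-mercaptoethanol, matrigel-fibronectin coating) had 1 h pretreatment with DMSO or test compound (50 nM). They were then co-treated 18–24 h with 1000 IU/mL IFN-γ + 50 IU/mL IL-1β. For knockdown, Accell GOLM1 siRNA was used and protein was taken 72–96 h later. Proteasome blockade was 10 μM MG132 with cytokines 18–24 h, starting 72 h post-knockdown. Immunoblot; N=3 biological replicates; ANOVA.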

Where a SMILES comes first, the peptide text is derived from it. The star is where a group is joined. Cbz = O=C(OCc1ccccc1)*

Regarding `O=C(COc1ccc(Cl)cc1)NC1CCC(NC(=O)COc2ccc(Cl)cc2)CC1` (stereo not drawn) [ISRIB], in the test on NOD mice [1], the β cell mass result is given as “no effect on β cell mass”. Further, the insulitis result in the test with NOD mice [2] was “significant reduction in insulitis”. Besides, in the test on human islets, the “RNA sedimenting with polysomes (translation initiation blockade)” value is given as “recovery of the RNA sedimenting with polysomes”.

With `C/C=C(/C)C(=O)O[C@H]1C(C)=C2[C@H]([C@@H]1OC(=O)CCCCCCC)[C@@](C)(OC(C)=O)C[C@H](OC(=O)CCC)[C@@]1(O)[C@H]2OC(=O)[C@@]1(C)O` [thapsigargin], the “effect on p-GCN2” value with p-GCN2 (1 μM) is given as “suppresses it”.

In the case of `CC(C)C[C@@H](C=O)NC(=O)[C@H](CC(C)C)NC(=O)[C@H](CC(C)C)NC(=O)OCc1ccccc1` [MG132] (Cbz-Leu-Leu-Leu-aldehyde), the “attenuation of PD-L1 levels upon GOLM1 knockdown” value in the test on PD-L1 is reported as “partially reversed”.

Turning to `O=C(CC1NCCCC1O)Cn1cnc2cc(Br)c(Cl)cc2c1=O` (stereo not drawn) [halofuginone], in the test with p-GCN2 (100 nM), the “effect on p-GCN2” value is given as “robustly induces p-GCN2”.

(Values after paper PMC11185543 (bioRxiv, 2024).)
